Assay results reported in ChEMBL document CHEMBL4261508, “Pyrazolo[3,4-d]pyrimidines as sigma-1 receptor ligands for the treatment of pain. Part 2: Introduction of cyclic substituents in position 4” (Medchemcomm, 2017).

Assays:
[1] = target: Sigma non-opioid intracellular receptor 1 (Homo sapiens, UniProt Q99720); experiment: Displacement of [3H]-(+)-pentazocine from recombinant human sigma1 receptor expressed in HEK293 cell membranes after 120 mins by microbeta scintillation counting method
[2] = species: Cavia porcellus; experiment: Displacement of [3H]-DTG from sigma2 receptor in guinea pig brain membranes at 1 uM after 120 mins in presence of sigma1 […] (+)-SKF10047 by microbeta scintillation counting method relative to control; format: cell membranes; conditions: Membrane
Method in brief: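 σ2R binding in guinea pig brain membranes with [³H]-di-o-tolylguanidine as radioligand. Compound tested at 1 μM as % inhibition. Mean of two determinations.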

[3] = Stability of the compound assessed as drug degradation at pH 2; format: physicochemical; conditions: buffer
Method in brief: (§1)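 Chemical stability measured by LC/MS. A 10 mM DMSO stock of compound was diluted into phosphate buffer pH 7.4 or 0.01 M HCl pH 2.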

[4] = Stability of the compound assessed as drug degradation at pH 7.4; format: physicochemical; conditions: buffer; method in brief: as §1

Sequence of Sigma non-opioid intracellular receptor 1 (Q99720 whole entry): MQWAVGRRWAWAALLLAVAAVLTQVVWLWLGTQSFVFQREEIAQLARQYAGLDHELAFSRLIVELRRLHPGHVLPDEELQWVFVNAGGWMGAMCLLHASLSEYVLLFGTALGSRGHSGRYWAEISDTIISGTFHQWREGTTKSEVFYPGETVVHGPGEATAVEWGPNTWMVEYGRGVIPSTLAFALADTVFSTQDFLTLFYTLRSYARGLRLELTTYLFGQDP

Structure (SMILES) | Ki [1] | inhibition [2] | Stability [3] | Stability [4]
c1coc(-c2ncnc3c2cnn3CCN2CCCCC2)n1 | 23800 nM | – | – | –
Fc1cc(Cl)ccc1-c1ncnc2c1cnn2CCN1CCCCC1 | 112 nM | 73% | – | –
c1cc(-c2ncnc3c2cnn3CCN2CCCCC2)ccn1 | 1720 nM | – | – | –
Fc1ccc(-c2ncnc3c2cnn3CCN2CCCCC2)cc1C(F)(F)F | 57 nM | 87% | Stable | Stable
Clc1ccccc1-c1ncnc2c1cnn2CCN1CCCCC1 | 76 nM | 92% | Stable | Stable
CCOc1ccccc1-c1ncnc2c1cnn2CCN1CCCCC1 | 300 nM | 81% | – | –
CC1(C)CCN(c2ncnc3c2cnn3CCN2CCCCC2)C1 | 165 nM | 58% | – | –
Cc1noc(C)c1-c1ncnc2c1cnn2CCN1CCCCC1 | 72 nM | – | Stable | Stable
COc1ccc(-c2ncnc3c2cnn3CCN2CCCCC2)cn1 | 38300 nM | – | – | –
Cn1cnc(-c2ncnc3c2cnn3CCN2CCCCC2)c1 | 11800 nM | – | – | –
Cn1cncc1-c1ncnc2c1cnn2CCN1CCCCC1 | 715 nM | – | – | –
Cc1ccc(Cl)c(-c2ncnc3c2cnn3CCN2CCCCC2)c1 | 31 nM | 95% | Stable | Stable
Cc1cncc(-c2ncnc3c2cnn3CCN2CCCCC2)c1 | 447 nM | – | – | –
Cc1ccc(C)c(-c2ncnc3c2cnn3CCN2CCCCC2)c1 | 63 nM | 89% | Stable | Stable
CC(C)n1cc(-c2ncnc3c2cnn3CCN2CCCCC2)cn1 | 2910 nM | – | – | –
c1nc(-c2cn[nH]c2)c2cnn(CCN3CCCCC3)c2n1 | 802 nM | – | – | –
c1cn(-c2ncnc3c2cnn3CCN2CCCCC2)cn1 | 13800 nM | – | – | –
CC(C)(C)C(=O)Nc1ncnc2c1cnn2CCN1CCCCC1 | – | – | Stable | Stable
N#Cc1ccc(-c2ncnc3c2cnn3CCN2CCCCC2)cc1 | 558 nM | 47% | – | –
Cn1cccc1-c1ncnc2c1cnn2CCN1CCCCC1 | 31 nM | – | Stable | Stable
Cc1cccc(-c2ncnc3c2cnn3CCN2CCCCC2)c1 | 82 nM | 82% | Stable | Stable
CNC1CCN(c2ncnc3c2cnn3CCN2CCCCC2)C1 (stereo not drawn) | 25800 nM | – | – | –
COc1cc(F)ccc1-c1ncnc2c1cnn2CCN1CCCCC1 | 39 nM | 87% | Stable | Stable
O=C1CCCN1c1ncnc2c1cnn2CCN1CCCCC1 | 6190 nM | – | – | –
FC(F)(F)c1ccccc1-c1ncnc2c1cnn2CCN1CCCCC1 | 125 nM | 86% | – | –
